Source: ChEMBL document CHEMBL1147580, “Antihyperglycemic activity of 2-methyl-3,4,5-triaryl-1H-pyrroles in SLM and STZ models” (2004)
Activity calls are given as the source filed them. The rule behind the calls is not given here.

Key:
Rattus norvegicus [1] = experiment: In vivo anti-hyperglycaemic activity of compound in rat streptozotocin(60 mg/kg, ip) model (STZ) at 100 mg/kg dose
Rattus norvegicus [2] = experiment: In vivo anti-hyperglycaemic activity of compound in rat sucrose(100 mg/kg, oral gavage) loaded model (SLM) at 100 mg/kg dose; assay type: functional
Summary of the method: (§1)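 Overnight-fasted male Sprague–Dawley rats, five per group, were bled at baseline and then given the compound at 100 mg/kg by oral gavage. Sucrose (10 gm/kg) was loaded 30 min later. Blood glucose was taken at 30, 60, 90 and 120 min after the load, and % fall was calculated by the AUC method. Values are means of three experiments.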

Rattus norvegicus [3] = experiment: In vivo anti-hyperglycaemic activity of compound in rat sucrose(100 mg/kg, oral gavage) loaded model (SLM) at 100 mg/kg dose; NA = not active; assay type: functional, organism-based; parameters: dose 100 mg/kg
Summary of the method: as §1

SMILES	Blood sugar lowering (Rattus norvegicus [1])	Blood sugar lowering (Rattus norvegicus [2])	Blood sugar lowering (Rattus norvegicus [3])
COc1ccc(-c2c(C)[nH]c(-c3ccccc3)c2-c2ccccc2)cc1OC	28.6%	27.8%	
Cc1[nH]c(-c2ccccc2)c(-c2ccccc2)c1-c1ccccc1F			inactive
Cc1[nH]c(-c2ccccc2)c(-c2ccccc2)c1-c1ccc(F)cc1	34.7%	49.7%	
COc1ccc(-c2c(C)[nH]c(-c3ccccc3)c2-c2ccccc2)c(OC)c1		20.3%	
Cc1[nH]c(-c2ccc(Cl)cc2)c(-c2ccc(Cl)cc2)c1-c1ccc(F)cc1			inactive
Cc1[nH]c(-c2ccccc2)c(-c2ccccc2)c1-c1cccc(C(F)(F)F)c1	25.1%	40.8%	
c1ccc(-c2nc(-c3ccccc3)c(-c3ccccc3)nc2-c2ccccc2)cc1		21.9%	
Cc1[nH]c(-c2cccc(Cl)c2)c(-c2cccc(Cl)c2)c1-c1ccc(F)cc1			inactive
Cc1[nH]c(-c2ccc(Cl)cc2)c(-c2ccc(Cl)cc2)c1-c1ccccc1F			inactive
COc1ccc(-c2[nH]c(C)c(-c3ccc(F)cc3)c2-c2ccc(OC)cc2)cc1		14.7%	
